VIM-2 inhibitor: blocks Pseudomonas aeruginosa VIM-2 metallo-beta-lactamase. 290,000 compounds, 0.89% hits. purified VIM-2, nitrocefin hydrolysis, epi-absorbance fluorescence. inhibition, % at 5.6 µM;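 active = inhibition above the mean of all tested compounds plus 3 SD, cutoff set per screening run, cut at about 7.5% in these data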;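 also: red hydrolysis product quenches plate fluorescence so inhibitors raise well fluorescence; 0% = enzyme with DMSO and 100% = DMSO without enzyme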
zfTRPN1 agonist: agonists of zebrafish TRPN1 channel. activation, % at 3 µM. 220,000 compounds, 0.18% hits. HEK293 zebrafish TRPN1-YFP, Fluo-8 calcium fluorescence; 100% = response to 87 µM carbachol;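 active = activation above its plate's cutoff, the mean activation of test wells on that plate plus 3 SD, cut at about 19% in these data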;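 also: 0% = DMSO alone and 100% = 87 µM carbachol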
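Material: zebrafish TRPN1-YFP in HEK293 cells. Doses: one dose of 3 µM, 0.3% DMSO. Incubation: dye 1 h 37 °C plus 30 min RT. Measured by: intracellular calcium fluorescence with Fluo-8.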
CRFR2-BP antag: CRF-BP/CRF-R2 complex antagonism. HEK293 CRF-R2/CRF-BP, CRF-induced calcium fluorescence. inhibition, % at 11.8 µM. 350,000 compounds, 0.59% hits;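 active = inhibition of the ligand-induced calcium signal above about 50% at the single tested concentration, limit read from the data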
TRPML3 agonist: human mucolipin-3 channel agonism; Q8TDD5; HEK293 TRPML3-YFP, Fluo-8 calcium fluorescence; 100% = the carbachol control signal; activation, % at 3 µM; 220,000 compounds, 0.29% hits;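 active = activation above its plate's cutoff, the mean activation of the plate's test wells plus 3 SD, cut at about 12% in these data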;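 also: 0% = DMSO only wells and 100% = carbachol wells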
Target sequence (Q8TDD5 whole entry, looked up): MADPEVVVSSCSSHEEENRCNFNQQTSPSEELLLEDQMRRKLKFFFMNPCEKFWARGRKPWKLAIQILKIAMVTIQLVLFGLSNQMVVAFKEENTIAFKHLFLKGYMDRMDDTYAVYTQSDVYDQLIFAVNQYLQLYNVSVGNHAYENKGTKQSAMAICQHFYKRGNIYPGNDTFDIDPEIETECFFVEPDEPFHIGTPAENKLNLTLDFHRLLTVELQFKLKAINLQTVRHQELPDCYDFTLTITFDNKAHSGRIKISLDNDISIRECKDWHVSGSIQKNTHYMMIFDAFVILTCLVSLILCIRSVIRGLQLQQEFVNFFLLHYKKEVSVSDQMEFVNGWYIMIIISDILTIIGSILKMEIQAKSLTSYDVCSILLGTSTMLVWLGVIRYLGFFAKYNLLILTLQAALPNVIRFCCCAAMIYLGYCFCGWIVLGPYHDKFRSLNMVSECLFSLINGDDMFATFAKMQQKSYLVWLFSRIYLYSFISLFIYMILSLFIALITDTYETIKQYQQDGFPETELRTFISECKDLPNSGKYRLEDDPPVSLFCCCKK
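Material: HEK293 cells stably carrying human TRPML3-YFP; compound dosing: single dose, 3 µM final nominal compound, 0.3% DMSO final; incubation: 1-h 37 °C dye load, 5-s basal, 120-s post-compound reads; technique: Fluo-8 intracellular calcium fluorescence, excitation 470-495 nm, emission 515-575 nm; read-out basis: percent activation from peak-to-basal fluorescence ratio, scaled between DMSO and carbachol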
IMP-1 inh: blocks Pseudomonas aeruginosa IMP-1 metallo-beta-lactamase. 290,000 compounds, 0.45% hits. inhibition, % at 5.6 µM. purified IMP-1, nitrocefin hydrolysis, epi-absorbance fluorescence;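 active = inhibition above the mean plus 3 SD of all compounds in the same screening run, cut at about 4.5% in these data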;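 also: 0% = IMP-1 with DMSO and 100% = DMSO wells lacking enzyme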
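system = purified recombinant IMP-1 beta-lactamase | amount = 0.2 nM IMP-1, as dispensed | medium = HEPES buffer pH 7.1 with ZnSO4 and Brij 35 | times = 25 °C, 15 min preincubation, 25 min reaction | detection = plate fluorescence quenching by hydrolysis product, ex 480/em 530 nm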
CRFR2-BP ag: agonists of human CRF-binding protein/CRF-R2 receptor complex | HEK293 CRF-R2/CRF-BP, calcium dye fluorescence (FLIPR); percent of saturating CRF peptide response | activation, % at 13.2 µM | 350,000 compounds, 0.46% hits | AID 588473;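 active = activation of at least 50%, plus an integration ratio under a set limit after plate pattern correction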;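 also: plate controls were neutral control wells without compound for no effect and CRF at EC100 for full effect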
* marks the source's active call; other numbers are inactive results; i = inactive; . = no result given. In the library only some 2.1% were active in any assay of this set; here they are far more common.

SMILES	VIM-2 inhibitor	zfTRPN1 agonist	CRFR2-BP antag	TRPML3 agonist	IMP-1 inh	CRFR2-BP ag
O=c1oc2c3c4c(cc2c(C(F)(F)F)c1CCN1CCOCC1)CCCN4CCC3	1	20*	i	10	4	708
COc1cnc(-c2ccccn2)nc1NC(C)C	7	2	-1	1	-3	0
CCOc1ccc(N2C(=O)C3Sc4[nH]c(=O)sc4C(/C=C/c4ccccc4)C3C2=O)cc1 (centres undefined)	0	1	-36	3	8.0*	4
CCCn1c(=N)c(S(=O)(=O)c2ccccc2)cc2c(=O)n3ccccc3nc21	2	2	110*	0	-3	-4
CCN1/C(=C/c2ccc3cc(C)cc(C)c3[n+]2CC)Sc2cc(C)ccc21	-1	50*	-206	15*	-1	182*
CCCCC(=O)Nc1nc(C)c(-c2csc(Nc3cc(Cl)ccc3OC)n2)s1	-1	0	-1	0	7.6*	-2
Cc1cccc(C)c1NC(=O)CN(C)C(=O)Cc1cccc(C(F)(F)F)c1	-2	.	-5	.	-1	0
O=C(Cc1coc2ccc3ccccc3c12)Nc1nnc(C2CC2)s1	-2	-1	-35	0	0	11
O=C(CSc1nnc(NC(=O)C2CC2)s1)Nc1ccccc1C(F)(F)F	-3	.	7	.	-3	0
COc1ccc(CC(=O)Nc2cccc(/C(C)=N/NC(=O)C3(C)CC3(Br)Br)c2)cc1 (centres undefined)	-2	.	-8	.	-2	3
CCN(CC)S(=O)(=O)c1ccc(C(=O)OCCN2C(=O)c3cccc4c(N5CCOCC5)ccc(c34)C2=O)cc1	-4	2	-243	2	-2	184*
O=C(O)c1ccc(Oc2ccc([N+](=O)[O-])cc2)c([N+](=O)[O-])c1	.	.	-1	.	.	1
Cc1cc([N+](=O)[O-])ccc1NCc1ccccc1	-2	-2	114*	0	-2	1
COc1ccc(N=Cc2cc(Cc3ccccc3Cl)cc([N+](=O)[O-])c2O)cc1OC	-4	-1	-7	1	0	1
COC(=O)c1ccc(NC(=O)Nc2cccc(F)c2)cc1	-1	19*	32	10	-2	21
Cc1cc2c(cc1S(=O)(=O)CCC(=O)NC1CCCCC1C)OCC(=O)N2 (centres undefined)	-4	.	-87	.	-4	83*
CCCCNC(=S)N(CCCN(C)C)Cc1cc2cc3c(cc2[nH]c1=O)OCO3	2	.	-2	.	-2	2
CC(C)(C)c1cc(CCC(=O)NNC(=O)c2ccco2)cc(C(C)(C)C)c1O	-2	0	-9	-1	0	-11
Cc1ccc(C(=O)N/C(=C\c2ccco2)C(=O)NCCCn2ccnc2)cc1	-3	0	17	1	8.8*	2
CCC(C)NCCOc1ccc(Br)cc1 (centres undefined)	-3	0	-23	2	-2	0
Cc1c(Cl)cccc1NS(=O)(=O)c1ccc2c(c1)C1C=CCC1C(c1ccc(C(=O)O)cc1)N2 (centres undefined)	-1	1	-11	1	30*	4
CC(=O)N1CCOc2ccc(S(=O)(=O)Nc3ccc(Cl)cn3)cc21	-2	.	-5	.	22*	1
O=C(CCN1C(=O)/C(=C/c2ccc(F)cc2)SC1=S)N[C@@H](CO)Cc1ccccc1	-2	.	-8	.	0	0
CCNc1nc2c(cnn2C)c(=O)[nH]1	.	.	17	.	.	-3
O=C1CC2CS(=O)(=O)CC2N1c1ccc(Oc2ccccc2)cc1 (centres undefined)	0	1	121*	1	-1	-5
COc1cccc(C=O)c1OCCCOc1cccc2cccnc12	1	.	12	.	1	0
COc1ccc2c(Cl)c(C(=O)N/N=C3\CCCC(=O)C3)sc2c1	3	3	-64	1	0	79*
CCN(CC)c1ccc(C=Nc2ccc(N(C)C)cc2)c(O)c1	-3	0	-61	0	-7	51*
COc1cc(/C=C2/C(=O)NN(c3ccc(Cl)cc3)C2=O)cc(Br)c1O	-4	.	-2	.	9.7*	-1
COc1ccc(C(=O)NNC(=S)NC(=O)c2ccc(F)cc2)cc1Br	.	.	-4	.	.	77*
